# Most compounds without a hit are left out; they make up all but 2.9% or so of the library.
# MT stabilizer: stabilizes microtubules in HeLa cells; HeLa tubulin immunostaining HCS, 24 h; share of cells brighter than vehicle mean+2SD; % tubulin-high responders, % at 10 µM; actives 0.83% (n = 200,000); AID 2205;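 active = plate Z-score above 3 for both tubulin-high and condensed-nucleus cell shares, with cell loss under 80%, at 10 µM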;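 also: anti alpha tubulin signal scored within the nucleus-defined area of each cell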
# Autophagy HCS: alters autophagy in cells; MEF GFP-LC3 puncta imaging; test concentration mostly 10 µM; calls only at 10 µM (by protocol); actives 0.98% (n = 190,000);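 active = percentage of spot-positive cells more than 3 SD above its plate mean, without a fluorescence outlier flag or 80% toxicity; inconclusive = no clear call, values can overlap the other calls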;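 also: spot-positive cell cutoff set from DMSO-treated cells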
# Wee1 stabilizer: inhibitors of human Wee1 degradation; HeLa Luc-Wee1K328M stability, luciferase luminescence; 100% = proteasome inhibitor MG132 effect; actives 1.2% (n = 220,000); reporter increase, % at 5 µM; AID 1321; P30291;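 active = activation above the mean of all tested compounds plus 3 SD, set per screening run, cut at about 8.8% in these data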;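 also: cells exposed to compound for 20 h before luminescence read; 0% = DMSO alone and 100% = MG132 at 30 µM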
# Target sequence (P30291 whole entry K328M): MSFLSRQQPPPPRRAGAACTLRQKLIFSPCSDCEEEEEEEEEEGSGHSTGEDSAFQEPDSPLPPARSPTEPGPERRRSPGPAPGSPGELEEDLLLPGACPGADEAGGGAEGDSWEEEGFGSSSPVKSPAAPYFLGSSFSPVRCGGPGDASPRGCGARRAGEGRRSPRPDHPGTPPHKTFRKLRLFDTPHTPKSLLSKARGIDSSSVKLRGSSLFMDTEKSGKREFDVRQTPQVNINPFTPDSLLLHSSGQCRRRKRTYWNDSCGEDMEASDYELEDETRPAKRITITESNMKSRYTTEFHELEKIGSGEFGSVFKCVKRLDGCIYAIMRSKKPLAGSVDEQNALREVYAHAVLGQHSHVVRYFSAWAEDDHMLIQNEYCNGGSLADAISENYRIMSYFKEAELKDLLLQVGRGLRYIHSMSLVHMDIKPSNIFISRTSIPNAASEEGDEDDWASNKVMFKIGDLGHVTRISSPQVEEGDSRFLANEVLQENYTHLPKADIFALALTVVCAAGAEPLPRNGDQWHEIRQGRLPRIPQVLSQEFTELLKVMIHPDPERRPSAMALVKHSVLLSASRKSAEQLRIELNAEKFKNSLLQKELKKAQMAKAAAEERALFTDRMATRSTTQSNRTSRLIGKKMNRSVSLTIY
# b-catenin transl: modulators of beta-catenin nuclear translocation | HeLa beta-catenin nuclear translocation, immunofluorescence imaging | nuclear translocation activity, % at 5 µM | actives 0.3% (n = 190,000) | AID 1665;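 active = nuclear translocation activity above 50% at 5 µM, with a well cell count of 50 or more; inconclusive = wells under 50 cells across six images, flagged as toxic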;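 also: per-cell ratio of nuclear to cytoplasmic median beta-catenin stain intensity; plate controls were DMSO negative control for no effect and GSK-3 inhibitor IX positive control for full effect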
#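 Read-out: Nuclear/cytoplasmic beta-catenin signal ratio, % activation | Assay system: Human HeLa cell line | Times: 24 h compound exposure at 37°C, 5% CO2 | Signal: Fluorescence imaging of beta-catenin antibody stain plus DAPI | Dosing: 5 µM primary, 0.02–20 µM confirmation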
# Insulin prom up: MIN6 insulin promoter up-regulation; MIN6 insulin promoter-GFP reporter, high-content imaging; hits give high values; z-score at 5 µM; actives 0.3% (n = 190,000); AID 1625;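 active = z-score above 3 at 5 µM with at least 500 cells counted in the well; inconclusive = wells under 500 cells, flagged as cytotoxic or low count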
# * hit, by the source's call; i = inactive; ? = inconclusive; . = no result given; + = active, no number; ! = not confirmed by another sample.
SMILES,MT stabilizer,Autophagy HCS,Wee1 stabilizer,b-catenin transl,Insulin prom up
Cc1cccc(N2CCN(C3=NC(=O)C(Cc4ccccc4)S3)CC2)c1 (stereo not given),3.3,i,0.2,-1.0,0.17
COCCN1C(=O)c2oc3cc(C)c(C)cc3c(=O)c2C1c1ccc(O)cc1 (stereo not given),2.0,i,9.1*,.,.
C=CCn1c(SCCOc2ccc(OC)cc2)nnc1C(C)NC(=O)Cc1ccc(OC)cc1 (stereo not given),2.0,i,-0.9,.,4.23*
COc1ccccc1N1CCN(C(=O)C2c3ccccc3Oc3ccccc32)CC1,26.0*,i,4.8,94.7*,-0.61
N#Cc1c(SCc2ccccc2)sc(C(=O)c2ccccc2)c1N,2.9,i,9.2*,-12.3,.
COc1ccc(-n2c(SC(C)C(=O)Nc3ncc(Cl)cc3Cl)nc3ccccc32)cc1 (stereo not given),17.7*,i,-1.3,13.0,-1.17
Cc1cc(C)n(-c2ccc(C(=O)OCC(=O)N(CC(C)C)C3CCS(=O)(=O)C3)cc2)n1 (stereo not given),2.6,i,-0.2,-2.6,3.33*
CCCCN(CC)CCCNC(=S)Nc1ccc2nc(N3CCN(CC)CC3)cc(C)c2c1,4.3,+,-0.9,0.1,-0.19
O=C(O)CSc1nc(-c2ccccc2)c(-c2ccccc2)[nH]1,.,.,2.9,0.4,0.12
O=C(Cc1ccc(Cl)cc1)Nc1ccc(NC(=O)c2cccs2)cc1,3.4,+,9.7*,-0.4,0.26
COc1ccccc1C(=O)CSc1ccccn1,5.7,+,4.6,0.1,0.36
CCOC(=O)N1CCN(C(=O)C2CCC(C(=O)N3CCN(C(=O)OCC)CC3)CC2)CC1 (stereo not given),3.8,i,9.5*,.,.
COc1ccc(-n2cc3c(-c4cccc(Br)c4)nnc(C)c3n2)cc1,1.7,+,-3.6,-1.9,-0.93
Cc1ccc(C)c(NC(=O)c2ccc(S(=O)(=O)C(F)F)cc2)c1,6.8,i,-2.8,0.7,-0.11
COc1cc(C2Sc3ccccc3NC3=C2C(=O)OC3)cc(OC)c1OC (stereo not given),39.6*,i,3.0,0.9,0.34
CC(=O)Nc1ccc2nc(NC(=O)CCc3ccccc3)sc2c1,5.7,i,-3.4,-3.0,-0.52
Cc1ccc(C)c(N2CCN(C(=O)CNS(=O)(=O)c3cccs3)CC2)c1,0.9,i,0.8,-1.7,-0.13
CC1=NOC(=O)/C1=C\c1ccc(-c2cccc(Cl)c2)o1,3.1,i,-0.4,-0.8,0.7
CCOC(=O)C1(Cc2ccccc2)CCN(Cc2ccon2)CC1,1.2,+,-2.1,0.4,1.17
N#C/C(=C\c1ccncc1)c1nc2ccccc2[nH]1,5.0,i,3.0,1.1,0.03
O=C(c1ccc(-c2ccccc2)cc1)C1CCCN(C(=O)c2ccncc2)C1 (stereo not given),1.2,+,-1.8,0.4,-0.16
O=C(O)CC12CSc3[nH]c(=O)sc3C1c1ccccc1OC2=O (stereo not given),2.6,i,-0.9,.,3.25*
OC(CNCc1ccc(-c2ccccc2)cc1)c1ccccc1 (stereo not given),3.4,i,0.6,67.9*,0.12
COc1ccc(-c2cc(C(=O)O)nc3ccc4ccccc4c23)cc1OC,10.8,i,-3.3,-0.5,0.58
COc1ccc(-c2cn(-c3ccccc3)c3[n+]2CCS3)cc1,3.1,i,10.6*!,-3.2,?
SMILES,MT stabilizer,Autophagy HCS,Wee1 stabilizer,b-catenin transl,Insulin prom up
CCN1CCN(C(=O)C(N)Cc2ccccc2)CC1 (stereo not given),2.9,i,-3.5,-0.3,-0.64
CCCCN(CC)CCCNC(=S)Nc1ccc2nc(N3CCN(C)CC3)cc(C)c2c1,0.9,+,-0.1,-2.0,1.23
O=[N+]([O-])c1cccn2cc(-c3ccc(Br)cc3)nc12,4.4,i,9.8*,1.5,-0.03
Cc1c(C(=O)Nc2ccc(Cl)cc2)c2ccccn2c1C(=O)c1ccccc1,5.5,i,0.8,0.2,0.31
COc1ccccc1NC(=O)NCCN1C(=O)C2C3C=CC(C3)C2C1=O (stereo not given),10.1,i,4.0,.,-0.84
Cc1ccc(NC(=O)c2ccccc2NC(=O)Cc2ccccc2)cc1,3.8,i,0.4,1.0,0.09
O=c1[nH][nH]cc1C=NCc1cccc(C(F)(F)F)c1,3.1,i,-0.3,-2.7,0.12
Cc1ccc(NC(=O)/C(C#N)=C/c2ccc(C)s2)c(C)c1,5.1,+,1.3,.,2.39
CN(C)c1ccc(NC(=O)Cn2cc3c(n2)CCCC3)cc1,2.6,i,1.0,0.3,-0.26
CCN(CC)c1ccc2cc(S(=O)(=O)c3ccc(Cl)cc3)c(=O)oc2c1,4.7,i,5.3,-0.2,6.96*
C#CCn1cc(/C=N/NC(=O)c2cc3ccccc3o2)c2ccccc21,27.3*,i,1.7,2.5,-0.1
COc1cc([N+](=O)[O-])ccc1NC(=O)CSc1nccn1C,3.1,i,-4.4,0.6,0.8
CN(Cc1ccccc1)C(=O)c1ccc2c(c1)OCO2,4.3,i,0.1,-0.2,0.28
C=CCc1cc(/C=C2/NC(=O)N(CC(=O)OC)C2=O)cc(OC)c1O,2.5,i,-1.7,0.6,-0.17
COc1cc2c(cc1OC)CN(C(=O)c1cccc([N+](=O)[O-])c1)CC2,.,.,10.1*,-1.5,-0.31
CCn1c(COc2ccc(C)cc2)nnc1SCC(=O)Nc1ccc2c(c1)OCCO2,4.5,i,-1.8,-3.2,.
CCOC(=O)/C(=N/Nc1ccccc1)Sc1nnc(CCc2ccccc2)n1-c1ccccc1,6.5,i,0.7,0.8,0.09
CC(C)(C)NC(=O)CSc1nnc(C2CC2)n1Cc1ccccc1,3.1,i,-0.7,-4.0,1.24
COc1ccc(N(Cc2cc3cc(OC)ccc3[nH]c2=O)C(=O)C2CCCO2)cc1 (stereo not given),3.0,i,0.1,-3.9,-0.68
COC(=O)CNC(=O)CSc1ccccn1,.,.,-1.6,-0.3,-0.1
Cc1nc(Nc2cccc(C(F)(F)F)c2)nc2c1C(=O)CC(C)C2 (stereo not given),1.8,+,-2.0,0.1,-0.06
CN1CCN(NC(=O)Nc2cccc(Cl)c2Cl)CC1,2.4,+,-3.7,0.8,-0.89
Cc1cc2nc(-c3ccc(SCc4ccc(C(=O)O)cc4)nc3)[nH]c2cc1C,17.5*,i,-0.2,12.0,-0.15
CCOC(=O)c1cc(-c2ccccc2)n(CC(=O)O)c1C,2.2,+,-0.2,.,0.28
CCCC12CN3CCN(CC(C3)/C1=N\NC(=O)Nc1ccccc1)C2,4.1,i,10.0*,-0.6,0.1
Cc1ccc(-c2ccc(/C=C3\SC(N4CCOCC4)=NC3=O)o2)cc1,5.2,+,-3.0,2.2,-0.35
Cc1c(NC(=O)C(=O)/C=C(\O)c2ccc(Br)cc2)c(=O)n(-c2ccccc2)n1C,2.5,i,0.2,-5.3,-0.78
COC(=O)CCN1CCc2cc(N=Nc3ccc([N+](=O)[O-])cc3)ccc21,.,.,0.4,-2.1,0.36
O=c1cc(N2CCN(c3ccc(F)cc3)CC2)[nH]c(=O)n1C1CCCCC1,27.3*,i,0.6,2.0,-1.6

# Assay outcomes deposited in PubChem by several laboratories.
